Assay results taken from ChEMBL document CHEMBL4184148 (Bioorg Med Chem Lett, 2017).

Assays:
HEK293 = test: Cytotoxicity against human HEK293 cells assessed as reduction in cell viability up to 33.3 uM after 72 hrs by CellTiter-Glo assay relative to control; assay type: cell-based; details: hek293, 72 h
How it was run: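 Cells were treated across a dose-response range for 72 h, and viability was read by CellTiter-Glo luminescence. Measurements were made in triplicate and reported with standard error.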

[1] = tested on: ALK tyrosine kinase receptor (Homo sapiens), Q9UM73 [C1156Y]; test: Binding affinity to wild-type human partial length ALK C1156Y mutant (I1088 to E1409 residues) expressed in HEK293 cells at 1 uM by Kinomescan method relative to control; assay type: cell-based
[2] = molecular target: Tyrosine-protein kinase Blk (Homo sapiens) (UniProt P51451); test: Binding affinity to wild-type human partial length BLK (G211 to L503 residues) expressed in Escherichia coli BL21 at 1 uM by Kinomescan method relative to control
[3] = molecular target: Cyclin-dependent kinase 11A (Homo sapiens) (UniProt Q9UQ88); test: Binding affinity to wild-type human partial length CDC2L2 (D391 to K730 residues) expressed in Escherichia coli BL21 at 1 uM by Kinomescan method relative to control
[4] = molecular target: Cyclin-dependent kinase 11B (Homo sapiens) (UniProt P21127); test: Binding affinity to wild-type human partial length CDK11 (M1 to N360 residues) expressed in Escherichia coli BL21 assessed as residual activity at 1000 nM after 1 hr by Kinomescan method relative to control
[5] = molecular target: CDK4/Cyclin D3 (Homo sapiens) (UniProt P11802+P30281); test: Binding affinity to wild-type human full length CDK4/cyclinD3 (M1 to E303 residues) expressed in HEK293 cells at 1 uM by Kinomescan method relative to control; assay type: cell-based
[6] = molecular target: Serine/threonine-protein kinase DCLK2 (Homo sapiens) (UniProt Q8N568); test: Binding affinity to wild-type human partial length DCAMKL2 (K273 to V664 residues) expressed in Escherichia coli BL21 at 1 uM by Kinomescan method relative to control
[7] = molecular target: Ephrin type-A receptor 7 (Homo sapiens) (UniProt Q15375); test: Binding affinity to wild-type human partial length EPHA7 (Y608 to S912 residues) expressed in Escherichia coli BL21 at 1 uM by Kinomescan method relative to control
[8] = molecular target: Mitogen-activated protein kinase 4 (Homo sapiens) (UniProt P31152); test: Binding affinity to wild-type human partial length ERK4 (M1 to L365 residues) expressed in Escherichia coli BL21 at 1 uM by Kinomescan method relative to control
[9] = molecular target: Mitogen-activated protein kinase 15 (Homo sapiens) (UniProt Q8TD08); test: Binding affinity to wild-type human partial length ERK8 (M1 to P437 residues) expressed in Escherichia coli BL21 at 1 uM by Kinomescan method relative to control
[10] = molecular target: Tyrosine-protein kinase Fgr (Homo sapiens) (UniProt P09769); test: Binding affinity to wild-type human partial length FGR (L233 to T529 residues) expressed in Escherichia coli BL21 at 1 uM by Kinomescan method relative to control
[11] = tested on: Receptor-type tyrosine-protein kinase FLT3 (Homo sapiens), P36888 [R834Q]; test: Binding affinity to human partial length FLT3 R834Q mutant (V592 to Y969 residues) expressed in HEK293 cells at 1 uM by Kinomescan method relative to control; assay type: cell-based
[12] = tested on: Leucine-rich repeat serine/threonine-protein kinase 2 (Homo sapiens), Q5S007 [G2019S]; test: Binding affinity to human partial length LRRK2 G2019S mutant (H970 to E2527 residues) expressed in HEK293 cells at 1 uM by Kinomescan method relative to control; assay type: cell-based
[13] = molecular target: Maternal embryonic leucine zipper kinase (Homo sapiens) (UniProt Q14680); test: Binding affinity to wild-type human full length MELK (M1 to V651 residues) expressed in Escherichia coli BL21 at 1 uM by Kinomescan method relative to control
How it was run: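 Run as one kinome-wide competition binding panel with each compound at a single fixed concentration. Results were plotted as a kinome-wide selectivity map.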

[14] = tested on: Hepatocyte growth factor receptor (Homo sapiens), P08581 [Y1235D]; test: Binding affinity to human partial length MET Y1235D mutant (D1010 to S1367 residues) expressed in Escherichia coli BL21 at 1 uM by Kinomescan method relative to control
[15] = molecular target: Serine/threonine-protein kinase 24 (Homo sapiens) (UniProt Q9Y6E0); test: Binding affinity to wild-type human partial length MST3 (A30 to S311 residues) expressed in Escherichia coli BL21 at 1 uM by Kinomescan method relative to control
[16] = molecular target: Mitogen-activated protein kinase kinase kinase 14 (Homo sapiens) (UniProt Q99558); test: Binding affinity to wild-type human partial length NIK (L318 to P947 residues) expressed in HEK293 cells at 1 uM by Kinomescan method relative to control; assay type: cell-based
[17] = molecular target: Mitogen-activated protein kinase 11 (Homo sapiens) (UniProt Q15759); test: Binding affinity to wild-type human full length p38-beta (M1 to Q364 residues) expressed in Escherichia coli BL21 at 1 uM by Kinomescan method relative to control
How it was run: (§1)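 Kinome-wide competition binding panel run by an outside provider, with each compound tested at a single concentration. Activity is read against the kinase panel.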

[18] = molecular target: Serine/threonine-protein kinase PAK 3 (Homo sapiens) (UniProt O75914); test: Binding affinity to wild-type human full length PAK3 (M1 to R544 residues) expressed in Escherichia coli BL21 at 1 uM by Kinomescan method relative to control; how it was run: as §1
[19] = molecular target: Platelet-derived growth factor receptor alpha (Homo sapiens) (UniProt P16234); test: Binding affinity to wild-type human partial length PDGFRA (V575 to D1002 residues) expressed in HEK293 cells at 1 uM by Kinomescan method relative to control; assay type: cell-based
[20] = molecular target: cAMP-dependent protein kinase catalytic subunit alpha (Homo sapiens) (UniProt P17612); test: Binding affinity to wild-type human partial length PKAC-alpha (G10 to F351 residues) expressed in Escherichia coli BL21 at 1 uM by Kinomescan method relative to control
[21] = molecular target: Serine/threonine-protein kinase PLK1 (Homo sapiens) (UniProt P53350); test: Binding affinity to wild-type human partial length PLK1 (A33 to F325 residues) expressed in HEK293 cells at 1 uM by Kinomescan method relative to control; assay type: cell-based
[22] = molecular target: Protein kinase C delta type (Homo sapiens) (UniProt Q05655); test: Binding affinity to wild-type human partial length PRKCD (Q328 to D676 residues) expressed in Escherichia coli BL21 at 1 uM by Kinomescan method relative to control
[23] = molecular target: Receptor-interacting serine/threonine-protein kinase 4 (Homo sapiens) (UniProt P57078); test: Binding affinity to wild-type human partial length RIPK4 (M1 to V303 residues) expressed in HEK293 cells at 1 uM by Kinomescan method relative to control; assay type: cell-based
[24] = molecular target: Serine/threonine-protein kinase 32C (Homo sapiens) (UniProt Q86UX6); test: Binding affinity to wild-type human partial length YANK3 (M68 to G486 residues) expressed in Escherichia coli BL21 at 1 uM by Kinomescan method relative to control
Chain of Serine/threonine-protein kinase 32C (Homo sapiens) (Q86UX6 whole entry, the tested form may be a part): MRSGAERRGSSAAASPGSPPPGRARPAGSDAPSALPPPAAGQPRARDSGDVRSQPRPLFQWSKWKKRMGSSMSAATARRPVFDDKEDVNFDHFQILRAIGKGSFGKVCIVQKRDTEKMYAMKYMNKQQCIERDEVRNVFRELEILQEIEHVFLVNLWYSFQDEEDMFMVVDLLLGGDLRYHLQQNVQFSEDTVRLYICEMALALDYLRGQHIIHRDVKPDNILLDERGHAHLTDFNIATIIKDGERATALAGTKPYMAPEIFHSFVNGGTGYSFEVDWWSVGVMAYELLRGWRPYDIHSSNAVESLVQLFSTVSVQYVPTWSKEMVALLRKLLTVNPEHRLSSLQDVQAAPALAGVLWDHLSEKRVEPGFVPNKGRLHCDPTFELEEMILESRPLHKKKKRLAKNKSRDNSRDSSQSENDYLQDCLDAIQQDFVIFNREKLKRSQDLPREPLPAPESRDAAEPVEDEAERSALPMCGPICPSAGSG

Chain of Serine/threonine-protein kinase 24 (Homo sapiens) (Q9Y6E0 whole entry, looked up, the tested form may be a part): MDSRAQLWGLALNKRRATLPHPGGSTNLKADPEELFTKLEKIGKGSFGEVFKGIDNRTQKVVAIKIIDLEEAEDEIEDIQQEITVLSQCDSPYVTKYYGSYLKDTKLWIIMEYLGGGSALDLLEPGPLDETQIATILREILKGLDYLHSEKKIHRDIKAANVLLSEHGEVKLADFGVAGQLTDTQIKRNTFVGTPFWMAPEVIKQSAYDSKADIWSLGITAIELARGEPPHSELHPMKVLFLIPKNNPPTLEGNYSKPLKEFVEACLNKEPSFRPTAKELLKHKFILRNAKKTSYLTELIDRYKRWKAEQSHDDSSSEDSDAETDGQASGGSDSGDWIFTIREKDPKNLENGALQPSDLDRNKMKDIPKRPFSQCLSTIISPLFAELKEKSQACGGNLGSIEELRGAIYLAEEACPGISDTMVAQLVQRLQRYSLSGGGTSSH
Chain of Mitogen-activated protein kinase 11 (Homo sapiens) (Q15759 whole entry, the tested form may be a part): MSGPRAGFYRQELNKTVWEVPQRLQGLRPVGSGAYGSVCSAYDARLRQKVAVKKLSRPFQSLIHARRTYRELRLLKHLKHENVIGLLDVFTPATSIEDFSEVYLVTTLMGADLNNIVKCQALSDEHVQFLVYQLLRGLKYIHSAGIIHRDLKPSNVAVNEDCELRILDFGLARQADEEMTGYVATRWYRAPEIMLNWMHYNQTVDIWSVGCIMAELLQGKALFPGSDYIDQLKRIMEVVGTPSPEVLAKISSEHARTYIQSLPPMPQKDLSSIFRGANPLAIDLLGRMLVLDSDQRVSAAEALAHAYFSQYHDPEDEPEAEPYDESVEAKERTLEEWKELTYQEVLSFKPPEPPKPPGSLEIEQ
Chain of Serine/threonine-protein kinase PAK 3 (Homo sapiens) (O75914 whole entry, looked up, the tested form may be a part): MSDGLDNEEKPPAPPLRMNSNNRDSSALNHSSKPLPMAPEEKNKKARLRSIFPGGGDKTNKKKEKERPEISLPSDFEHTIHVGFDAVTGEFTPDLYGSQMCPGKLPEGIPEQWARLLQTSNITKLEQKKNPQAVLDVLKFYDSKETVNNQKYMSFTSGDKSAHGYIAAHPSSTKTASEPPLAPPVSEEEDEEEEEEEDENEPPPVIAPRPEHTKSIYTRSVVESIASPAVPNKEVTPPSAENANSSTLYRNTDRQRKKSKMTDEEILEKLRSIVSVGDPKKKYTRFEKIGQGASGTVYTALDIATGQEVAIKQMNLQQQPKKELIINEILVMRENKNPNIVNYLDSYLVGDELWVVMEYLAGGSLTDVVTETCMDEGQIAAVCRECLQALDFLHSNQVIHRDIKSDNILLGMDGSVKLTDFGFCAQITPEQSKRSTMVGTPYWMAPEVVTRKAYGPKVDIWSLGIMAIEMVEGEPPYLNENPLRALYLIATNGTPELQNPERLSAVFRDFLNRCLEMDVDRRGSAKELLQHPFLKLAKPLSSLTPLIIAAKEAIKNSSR
Chain of Tyrosine-protein kinase Fgr (Homo sapiens) (P09769 2-529 limits assumed): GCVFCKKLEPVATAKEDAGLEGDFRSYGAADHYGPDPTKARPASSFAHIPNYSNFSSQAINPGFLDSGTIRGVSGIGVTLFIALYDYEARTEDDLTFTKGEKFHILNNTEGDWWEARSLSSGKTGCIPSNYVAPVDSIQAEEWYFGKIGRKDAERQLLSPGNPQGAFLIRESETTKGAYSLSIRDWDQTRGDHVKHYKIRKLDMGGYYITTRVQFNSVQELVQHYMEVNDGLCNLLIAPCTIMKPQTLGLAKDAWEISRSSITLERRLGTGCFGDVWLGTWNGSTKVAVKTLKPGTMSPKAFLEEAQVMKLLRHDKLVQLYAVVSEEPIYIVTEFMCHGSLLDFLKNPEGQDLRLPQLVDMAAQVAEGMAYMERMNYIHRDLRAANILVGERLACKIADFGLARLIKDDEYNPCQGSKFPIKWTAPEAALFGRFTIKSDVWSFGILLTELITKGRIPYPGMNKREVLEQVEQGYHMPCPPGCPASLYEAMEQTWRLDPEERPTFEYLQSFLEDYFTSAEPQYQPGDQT
Chain of Protein kinase C delta type (Homo sapiens) (Q05655 whole entry, looked up, the tested form may be a part): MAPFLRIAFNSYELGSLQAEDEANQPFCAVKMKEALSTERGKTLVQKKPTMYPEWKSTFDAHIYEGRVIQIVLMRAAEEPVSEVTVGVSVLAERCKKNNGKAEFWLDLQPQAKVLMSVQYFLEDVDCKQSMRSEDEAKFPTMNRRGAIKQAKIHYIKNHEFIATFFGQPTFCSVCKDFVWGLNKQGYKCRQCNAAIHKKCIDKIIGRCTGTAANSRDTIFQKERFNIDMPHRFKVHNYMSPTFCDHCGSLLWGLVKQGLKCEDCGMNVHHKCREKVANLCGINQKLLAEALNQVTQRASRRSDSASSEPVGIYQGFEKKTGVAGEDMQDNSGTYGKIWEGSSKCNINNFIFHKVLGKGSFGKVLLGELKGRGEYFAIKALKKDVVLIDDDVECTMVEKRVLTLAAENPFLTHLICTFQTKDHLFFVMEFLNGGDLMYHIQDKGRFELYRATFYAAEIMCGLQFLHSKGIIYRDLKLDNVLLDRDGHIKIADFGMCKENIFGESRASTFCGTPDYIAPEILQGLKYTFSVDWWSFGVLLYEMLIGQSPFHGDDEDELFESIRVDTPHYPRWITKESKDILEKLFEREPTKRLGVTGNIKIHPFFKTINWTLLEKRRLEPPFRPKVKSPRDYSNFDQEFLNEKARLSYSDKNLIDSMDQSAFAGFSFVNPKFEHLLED
Chain of Cyclin-dependent kinase 11B (Homo sapiens) (P21127 whole entry, the tested form may be a part): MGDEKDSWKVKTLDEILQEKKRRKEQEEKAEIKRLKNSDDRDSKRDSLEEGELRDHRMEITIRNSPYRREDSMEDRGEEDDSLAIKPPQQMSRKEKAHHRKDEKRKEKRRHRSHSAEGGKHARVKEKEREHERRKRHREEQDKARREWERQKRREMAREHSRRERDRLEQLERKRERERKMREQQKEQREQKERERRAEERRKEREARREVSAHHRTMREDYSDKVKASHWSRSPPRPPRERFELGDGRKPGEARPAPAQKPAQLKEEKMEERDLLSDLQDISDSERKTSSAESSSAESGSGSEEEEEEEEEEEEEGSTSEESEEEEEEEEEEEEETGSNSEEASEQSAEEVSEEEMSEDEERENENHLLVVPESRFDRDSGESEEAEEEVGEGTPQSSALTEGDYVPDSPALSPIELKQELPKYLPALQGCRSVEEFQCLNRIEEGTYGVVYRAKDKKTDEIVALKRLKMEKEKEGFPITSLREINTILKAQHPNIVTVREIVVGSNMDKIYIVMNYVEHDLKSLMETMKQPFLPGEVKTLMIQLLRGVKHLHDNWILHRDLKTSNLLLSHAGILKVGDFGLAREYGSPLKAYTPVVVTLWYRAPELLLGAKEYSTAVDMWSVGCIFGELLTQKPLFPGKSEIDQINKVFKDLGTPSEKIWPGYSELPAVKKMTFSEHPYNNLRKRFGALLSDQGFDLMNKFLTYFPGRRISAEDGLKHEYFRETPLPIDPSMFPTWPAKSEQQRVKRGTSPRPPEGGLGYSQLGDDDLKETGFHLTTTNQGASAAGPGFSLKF
Chain of Cyclin-dependent kinase 11A (Homo sapiens) (Q9UQ88 whole entry, the tested form may be a part): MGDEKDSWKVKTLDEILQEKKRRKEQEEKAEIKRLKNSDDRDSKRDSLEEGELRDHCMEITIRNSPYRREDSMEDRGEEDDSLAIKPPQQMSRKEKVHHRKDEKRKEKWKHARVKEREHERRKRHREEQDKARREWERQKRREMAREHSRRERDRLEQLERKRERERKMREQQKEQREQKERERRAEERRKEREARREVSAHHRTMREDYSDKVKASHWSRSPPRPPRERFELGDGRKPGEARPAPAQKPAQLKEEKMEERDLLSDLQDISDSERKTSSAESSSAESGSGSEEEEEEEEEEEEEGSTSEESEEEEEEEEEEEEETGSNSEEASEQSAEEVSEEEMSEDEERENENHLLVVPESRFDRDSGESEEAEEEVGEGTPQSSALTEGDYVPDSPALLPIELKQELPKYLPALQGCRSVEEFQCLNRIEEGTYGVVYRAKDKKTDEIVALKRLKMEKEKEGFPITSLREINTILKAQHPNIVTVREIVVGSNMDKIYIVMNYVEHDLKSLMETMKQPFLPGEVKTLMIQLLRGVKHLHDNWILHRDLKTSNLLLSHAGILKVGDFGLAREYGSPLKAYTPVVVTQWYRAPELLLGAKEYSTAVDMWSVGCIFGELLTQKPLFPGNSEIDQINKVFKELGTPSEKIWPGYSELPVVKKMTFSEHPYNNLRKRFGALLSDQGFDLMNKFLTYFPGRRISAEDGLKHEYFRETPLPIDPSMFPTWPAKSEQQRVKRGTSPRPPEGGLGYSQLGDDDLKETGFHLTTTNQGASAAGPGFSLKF

Row | Compound | Activity (HEK293) | Activity [1] | Activity [2] | Activity [3] | Activity [4] | Activity [5] | Activity [6] | Activity [7] | Activity [8] | Activity [9] | Activity [10] | Activity [11] | Activity [12] | Activity [13] | Activity [14] | Activity [15] | Activity [16] | Activity [17] | Activity [18] | Activity [19] | also measured
1 | C=CC(=O)Nc1ccc(C(=O)Nc2ccc(Nc3ncc4c(n3)N(C)c3ccc(C)cc3C(=O)N4C)cc2)cc1 | 50% | 94% | 96% | 100% | 100% | 100% | 78% | 94% | 85% | 96% | 93% | 98% | 99% | 97% | 87% | 100% | 99% | 89% | 69% | 91% | Activity [20]: 100%; Activity [21]: 91%; Activity [22]: 97%; Activity [23]: 91%; Activity [24]: 100%
2 | CCC(=O)Nc1ccc(C(=O)Nc2ccc(Nc3ncc4c(n3)N(C)c3ccc(C)cc3C(=O)N4C)cc2)cc1 | 50% | 100% | 74% | 88% | 100% | 85% | 81% | 86% | 95% | 94% | 96% | 86% | 100% | 78% | 91% | 100% | 100% | 100% | 55% | 63% | Activity [20]: 87%; Activity [21]: 100%; Activity [22]: 84%; Activity [23]: 86%; Activity [24]: 100%
